Laboratory results taken from ChEMBL document CHEMBL5705901, “Exploiting selective BCL-2 family inhibitors to dissect cell survival dependencies and define improved strategies for cancer therapy” (Sci Transl Med, 2015).

What was measured:
[1] = molecular target: Induced myeloid leukemia cell differentiation protein Mcl-1 (Homo sapiens, UniProt Q07820); assay: Binding affinity to MCL-1 (unknown origin) assessed as dissociation constant incubated for 1 hrs by TR-FRET assay
[2] = Toxicity in Sprague-Dawley rat assessed as inhibition of granulopoiesis by measuring reduction in neutrophil count at 50 mg/kg, po administered daily for 5 days measured on day 6 in presence of docetaxel by microscopic analysis relative to control; format: organism-based; settings: in vivo, 144 h, time 6 day
Summary of the method: (§1)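 Male Sprague-Dawley rats, n = 10 per group: docetaxel 5 mg/kg i.v. once, or oral inhibitor daily for 5 days (30, 50 or 7 mg/kg depending on agent), alone or combined with docetaxel, against vehicles. Total neutrophil and platelet counts in blood collected on day 6; Tukey-Kramer test versus vehicle.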

Bcl-2-like protein 1 = Bcl-2-like protein 1 (Homo sapiens, UniProt Q07817); assay: Binding affinity to Bcl-xl (unknown origin) assessed as dissociation constant incubated for 1 hrs by TR-FRET assay
Bcl-2-like protein 2 = molecular target: T1, Bcl-2-like protein 2 (Homo sapiens, UniProt Q92843); assay: Binding affinity to BCL-W (unknown origin) assessed as dissociation constant incubated for 1 hrs by TR-FRET assay
T1 sequence (Q92843 whole entry): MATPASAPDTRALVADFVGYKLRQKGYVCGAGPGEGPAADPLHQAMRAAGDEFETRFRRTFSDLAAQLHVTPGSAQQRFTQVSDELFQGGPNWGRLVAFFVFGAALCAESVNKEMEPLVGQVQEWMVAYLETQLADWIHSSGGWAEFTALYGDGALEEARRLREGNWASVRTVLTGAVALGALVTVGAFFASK

[3] = Toxicity in Sprague-Dawley rat assessed as inhibition of granulopoiesis by measuring reduction in neutrophil count at 50 mg/kg, po administered daily for 5 days measured on day 6 by microscopic analysis relative to control; format: organism-based; parameters: scale not given: the % may be the effect or the level left; settings: in vivo, 144 h, time 6 day; summary of the method: as §1
[4] = molecular target: Apoptosis regulator Bcl-2 (Homo sapiens, UniProt P10415); assay: Binding affinity to Bcl-2 (unknown origin) assessed as dissociation constant incubated for 1 hrs by TR-FRET assay
MOLT-4 = assay: Antiproliferative activity against Bcl-xl dependent human MOLT-4 cells assessed as reduction in cell viability by measuring effect concentration by CellTiter-Glo reagent based assay; format: functional
[5] = Toxicity in Sprague-Dawley rat assessed as inhibition of […] by measuring reduction in circulating platelets at 50 mg/kg, po administered daily for 5 days and measured on day 6 by microscopic analysis; format: organism-based; settings: in vivo, 144 h, time 6 day; summary of the method: as §1
[6] = Toxicity in Sprague-Dawley rat assessed as inhibition of […] by measuring reduction in circulating platelets at 30 mg/kg, po administered daily for 5 days and measured on day 6 by microscopic analysis; format: organism-based; settings: in vivo, 144 h, time 6 day; summary of the method: as §1
[7] = Toxicity in Sprague-Dawley rat assessed as inhibition of granulopoiesis by measuring reduction in neutrophil count at 30 mg/kg, po administered daily for 5 days measured on day 6 in the presence of docetaxel by microscopic analysis relative to control; format: organism-based; settings: in vivo, 144 h, time 6 day; summary of the method: as §1
[8] = Toxicity in Sprague-Dawley rat assessed as inhibition of granulopoiesis by measuring reduction in neutrophil count at 30 mg/kg, po administered daily for 5 days measured on day 6 by microscopic analysis relative to control; format: organism-based; parameters: scale not given: the % may be the effect or the level left; settings: in vivo, 144 h, time 6 day; summary of the method: as §1

Bcl-2-like protein 1, sequence (Q07817 whole entry): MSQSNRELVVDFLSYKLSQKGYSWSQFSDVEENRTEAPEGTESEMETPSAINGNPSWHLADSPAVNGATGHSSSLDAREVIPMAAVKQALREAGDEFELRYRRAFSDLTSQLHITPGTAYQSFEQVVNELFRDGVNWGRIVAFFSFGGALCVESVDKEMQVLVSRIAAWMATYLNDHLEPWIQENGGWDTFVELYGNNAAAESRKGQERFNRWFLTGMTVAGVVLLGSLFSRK
Apoptosis regulator Bcl-2, sequence (P10415 whole entry): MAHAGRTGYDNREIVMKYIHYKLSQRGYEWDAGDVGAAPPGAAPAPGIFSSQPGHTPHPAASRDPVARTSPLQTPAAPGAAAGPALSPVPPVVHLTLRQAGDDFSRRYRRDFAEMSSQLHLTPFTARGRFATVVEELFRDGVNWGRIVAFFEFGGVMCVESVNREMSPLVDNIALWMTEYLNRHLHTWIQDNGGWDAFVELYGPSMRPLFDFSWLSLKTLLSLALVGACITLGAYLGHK
Induced myeloid leukemia cell differentiation protein Mcl-1, sequence (Q07820 whole entry): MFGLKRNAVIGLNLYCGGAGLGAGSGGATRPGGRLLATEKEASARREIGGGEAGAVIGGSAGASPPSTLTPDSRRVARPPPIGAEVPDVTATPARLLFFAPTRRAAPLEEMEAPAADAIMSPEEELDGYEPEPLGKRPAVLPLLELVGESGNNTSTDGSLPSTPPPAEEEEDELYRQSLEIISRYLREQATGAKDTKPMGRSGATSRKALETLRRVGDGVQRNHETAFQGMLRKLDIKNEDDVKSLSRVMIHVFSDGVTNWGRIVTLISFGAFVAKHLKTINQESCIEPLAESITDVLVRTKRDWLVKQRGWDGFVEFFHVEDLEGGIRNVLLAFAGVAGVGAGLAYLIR

Row | SMILES | Ki [1] | Activity [2] | Ki (Bcl-2-like protein 1) | Ki (Bcl-2-like protein 2) | Activity [3] | Ki [4] | EC50 (MOLT-4) | Activity [5] | Activity [6] | Activity [7] | Activity [8]
1 | CO[C@H]1CC[C@H](CNc2ccc(S(=O)(=O)NC(=O)c3ccc(N4CCN(CC5=C(c6ccc(Cl)cc6)CC(C)(C)CC5)CC4)cc3Oc3cnc4[nH]ccc4c3)cc2[N+](=O)[O-])CC1 [A-1211212] | > 444 nM | Toxic | 14 nM | 852 nM | 41% | < 0.01 nM | > 5000 nM | Non-Toxic | – | – | –
2 | CC1(C)CCC(CN2CCN(c3ccc(C(=O)NS(=O)(=O)c4ccc(N[C@H](CCN5CCOCC5)CSc5ccccc5)c(S(=O)(=O)C(F)(F)Cl)c4)cc3)CC2)=C(c2ccc(Cl)cc2)C1 | > 3900 nM | – | 0.463 nM | 2 nM | – | 0.048 nM | 134 nM | – | Toxic | Toxic | 41%
